pEC50: −log10 of the molar value. ≈ marks a conversion by molar mass, not a printed value.
Tests used:
[1] = biological target: T1, Sphingosine 1-phosphate receptor 1 (Homo sapiens, UniProt P21453); experiment: Agonist activity at human S1P1 receptor assessed as cAMP accumulation by HTRF assay relative to S1P; type: functional
[2] = biological target: T1, Sphingosine 1-phosphate receptor 1; experiment: Agonist activity at human S1P1 receptor assessed as cAMP accumulation by HTRF assay; type: functional
In short: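 S1P1 engagement measured as cyclase activity in a homogeneous time-resolved fluorescence (HTRF) assay.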

[3] = biological target: T2, Sphingosine 1-phosphate receptor 5 (Homo sapiens, UniProt Q9H228); experiment: Agonist activity at human S1P5 receptor by beta-arrestin recruitment assay
T2 sequence (Q9H228 whole entry): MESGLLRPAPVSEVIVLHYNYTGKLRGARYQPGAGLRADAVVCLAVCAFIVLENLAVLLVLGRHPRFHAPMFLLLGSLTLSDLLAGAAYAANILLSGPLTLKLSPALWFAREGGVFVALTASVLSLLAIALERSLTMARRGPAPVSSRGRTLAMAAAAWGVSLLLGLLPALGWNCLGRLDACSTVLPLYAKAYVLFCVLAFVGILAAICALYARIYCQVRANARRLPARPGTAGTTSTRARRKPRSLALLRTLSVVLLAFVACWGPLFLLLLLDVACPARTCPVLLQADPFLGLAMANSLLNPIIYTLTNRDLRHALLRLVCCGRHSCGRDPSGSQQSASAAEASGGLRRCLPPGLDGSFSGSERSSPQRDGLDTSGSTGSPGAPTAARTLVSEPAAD

[4] = biological target: T3, Sphingosine 1-phosphate receptor 4 (Homo sapiens, UniProt O95977); experiment: Agonist activity at human S1P4 receptor by beta-arrestin recruitment assay
T3 sequence (O95977 whole entry): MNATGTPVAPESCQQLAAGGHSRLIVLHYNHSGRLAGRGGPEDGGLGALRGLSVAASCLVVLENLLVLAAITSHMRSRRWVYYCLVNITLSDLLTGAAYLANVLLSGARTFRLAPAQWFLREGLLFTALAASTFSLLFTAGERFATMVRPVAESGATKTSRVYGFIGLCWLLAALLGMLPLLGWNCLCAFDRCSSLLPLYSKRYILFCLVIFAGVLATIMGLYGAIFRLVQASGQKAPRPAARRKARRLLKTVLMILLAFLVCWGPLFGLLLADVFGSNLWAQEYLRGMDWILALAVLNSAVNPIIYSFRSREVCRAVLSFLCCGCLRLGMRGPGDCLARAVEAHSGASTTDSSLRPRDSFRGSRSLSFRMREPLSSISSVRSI

[5] = biological target: Sphingosine 1-phosphate receptor 2 (Homo sapiens, UniProt O95136); experiment: Agonist activity at human S1P2 receptor by beta-arrestin recruitment assay
Sequence of Sphingosine 1-phosphate receptor 2 (O95136 whole entry): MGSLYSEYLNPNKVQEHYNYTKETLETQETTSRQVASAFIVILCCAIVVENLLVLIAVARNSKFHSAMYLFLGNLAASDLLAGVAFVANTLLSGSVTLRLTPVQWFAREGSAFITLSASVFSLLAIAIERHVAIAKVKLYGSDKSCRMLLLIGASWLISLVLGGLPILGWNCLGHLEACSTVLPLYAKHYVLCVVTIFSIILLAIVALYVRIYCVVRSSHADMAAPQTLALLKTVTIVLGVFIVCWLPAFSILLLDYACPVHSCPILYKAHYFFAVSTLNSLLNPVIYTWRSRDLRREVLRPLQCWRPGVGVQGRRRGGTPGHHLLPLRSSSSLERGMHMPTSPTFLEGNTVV

[6] = biological target: T1, Sphingosine 1-phosphate receptor 1; experiment: Agonist activity at human S1P1 receptor by beta-arrestin recruitment assay
[7] = biological target: Sphingosine 1-phosphate receptor 3 (Homo sapiens, UniProt Q99500); experiment: Agonist activity at human S1P3 receptor by beta-arrestin recruitment assay
Sequence of Sphingosine 1-phosphate receptor 3 (Q99500 whole entry): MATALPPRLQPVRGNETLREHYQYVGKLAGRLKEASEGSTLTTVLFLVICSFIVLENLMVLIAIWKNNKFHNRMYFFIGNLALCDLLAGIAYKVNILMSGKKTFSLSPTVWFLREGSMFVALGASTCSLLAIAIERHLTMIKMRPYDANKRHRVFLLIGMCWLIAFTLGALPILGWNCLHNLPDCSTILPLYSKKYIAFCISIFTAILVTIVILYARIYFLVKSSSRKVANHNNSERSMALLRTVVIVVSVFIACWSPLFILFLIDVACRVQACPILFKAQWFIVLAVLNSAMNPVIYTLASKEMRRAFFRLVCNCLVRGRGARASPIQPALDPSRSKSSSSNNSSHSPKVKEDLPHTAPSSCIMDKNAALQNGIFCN

[8] = biological target: T1, Sphingosine 1-phosphate receptor 1; experiment: Agonist activity at human S1P1 receptor by beta-arrestin recruitment assay relative to S1P
Rattus norvegicus = organism: Rattus norvegicus; experiment: Reduction in lymphocyte count in Sprague-Dawley rat; type: functional, organism-based
In short: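 A PK/PD model relating plasma drug concentration to circulating lymphocyte counts was used to derive the plasma concentration that reduces lymphocytes by 50% (LL IC50, ng/mL).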

[9] = Tmax in Sprague-Dawley rat at 1 mg/kg, po; type: ADME, organism-based; parameters: dose 1 mg/kg, route oral; conditions: in vivo
[10] = Systemic clearance in Sprague-Dawley rat at 1 mg/kg, iv; type: ADME, organism-based; parameters: dose 1 mg/kg, route intravenous; conditions: in vivo
[11] = Cmax in Sprague-Dawley rat at 1 mg/kg, po; type: ADME, organism-based; parameters: dose 1 mg/kg, route oral; conditions: in vivo
[12] = AUC (0 to infinity) in Sprague-Dawley rat at 1 mg/kg, iv or at 1 mg/kg, po; type: ADME, organism-based; conditions: plasma
[13] = Elimination half life in Sprague-Dawley rat at 1 mg/kg, po; type: ADME, organism-based; parameters: dose 1 mg/kg, route oral; conditions: in vivo, read-out: beta t1/2 (converted)
[14] = Oral bioavailability in Sprague-Dawley rat at 1 mg/kg; type: ADME, organism-based; conditions: in vivo
[15] = Volume of distribution at steady state in Sprague-Dawley rat at 1 mg/kg, iv; type: ADME, organism-based; parameters: dose 1 mg/kg, route intravenous; conditions: in vivo, read-out: Vdss
[16] = Ratio of drug level in brain to plasma in Sprague-Dawley rat; type: ADME; conditions: read-out: BPR
In short: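 Abbreviated rat CNS distribution: a single 1.0 mg/kg oral dose, with brain and plasma drug levels measured over 6 h. Brain-to-plasma ratio derived from these levels.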

[17] = biological target: T2, Sphingosine 1-phosphate receptor 5; experiment: Agonist activity at human S1P5 receptor by beta-arrestin recruitment assay relative to S1P
[18] = biological target: T4, Sphingosine 1-phosphate receptor 4 (Homo sapiens) (UniProt O95977); experiment: Agonist activity at human S1P4 receptor by beta-arrestin recruitment assay relative to S1P
T4 sequence (whole entry): T3 sequence (O95977 whole entry)

[19] = Half life in human; type: ADME, organism-based; conditions: in vivo

T1 sequence (P21453 whole entry): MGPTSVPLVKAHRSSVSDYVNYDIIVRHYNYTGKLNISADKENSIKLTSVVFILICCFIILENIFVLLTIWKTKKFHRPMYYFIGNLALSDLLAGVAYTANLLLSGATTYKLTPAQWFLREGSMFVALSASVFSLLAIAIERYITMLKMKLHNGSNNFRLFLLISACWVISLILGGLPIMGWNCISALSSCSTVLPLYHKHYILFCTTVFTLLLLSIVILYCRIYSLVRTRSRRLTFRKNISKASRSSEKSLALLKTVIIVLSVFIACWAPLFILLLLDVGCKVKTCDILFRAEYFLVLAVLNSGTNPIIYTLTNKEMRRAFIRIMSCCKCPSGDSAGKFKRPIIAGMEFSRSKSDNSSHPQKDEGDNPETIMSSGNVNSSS

Compound	Emax [1]	pEC50 [2]	pEC50 [3]	pEC50 [4]	pEC50 [5]	pEC50 [6]	pEC50 [7]	Emax [8]	also measured
O=C(O)CC1CCn2c1cc1cc(OCc3ccc(C4CCCC4)c(C(F)(F)F)c3)ccc12 (racemic)	108%	–	–	–	–	–	–	–	–
CC(C)Oc1ccc(COc2ccc3c(c2)cc2n3CCC2CC(=O)O)cc1C(F)(F)F (single isomer, unassigned; enantiomer 1) [listing 1 of 2 here]	–	10.17	< 5.00	< 5.00	< 5.00	8.07	< 5.00	–	–
CC(C)Oc1ccc(COc2ccc3c(c2)cc2n3CCC2CC(=O)O)cc1C(F)(F)F (single isomer, unassigned; enantiomer 1) [listing 2 of 2 here]	107%	–	–	–	–	–	–	108%	–
CC(C)Oc1ccc(COc2ccc3c(c2)cc2n3CCC2CC(=O)O)cc1C(F)(F)F (single isomer, unassigned; enantiomer 2) [listing 1 of 2 here]	–	9.19	< 5.00	< 5.00	< 5.00	7.40	< 5.00	–	–
CC(C)Oc1ccc(COc2ccc3c(c2)cc2n3CCC2CC(=O)O)cc1C(F)(F)F (single isomer, unassigned; enantiomer 2) [listing 2 of 2 here]	116%	–	–	–	–	–	–	104%	–
O=C(O)CC1CCn2c1cc1cc(OCc3ccc(C4CCCC4)c(C(F)(F)F)c3)ccc12 (stereo in doubt; 12a) [listing 1 of 2 here]	–	10.39	6.97	6.24	< 5.00	8.60	< 5.00	–	IC50 (Rattus norvegicus): 0.0241 µg/mL (≈ 0.0527 µM); Tmax [9]: 2.67 h; clearance [10]: 1.2 mL/min/kg; Cmax [11]: 526 ng/mL; AUC(0-inf) [12]: 5430 ng·h/mL; half-life [13]: 9.16 h; bioavailability [14]: 39%; Vd [15]: 0.986 L/kg; Kp [16]: 0.53
O=C(O)CC1CCn2c1cc1cc(OCc3ccc(C4CCCC4)c(C(F)(F)F)c3)ccc12 (stereo in doubt; 12a) [listing 2 of 2 here]	97%	–	–	–	–	–	–	105%	Emax [17]: 83%; Emax [18]: 47%
O=C(O)CC1CCn2c1cc1cc(OCc3ccc(C4CCCC4)c(C(F)(F)F)c3)ccc12 (stereo in doubt; 12b) [listing 1 of 2 here]	–	9.49	7.09	6.38	< 5.00	7.70	< 5.00	–	–
O=C(O)CC1CCn2c1cc1cc(OCc3ccc(C4CCCC4)c(C(F)(F)F)c3)ccc12 (stereo in doubt; 12b) [listing 2 of 2 here]	100%	–	–	–	–	–	–	100%	Emax [17]: 59%; Emax [18]: 49%
CC(C)Oc1ccc(COc2ccc3c(c2)cc2n3CCC2CC(=O)O)cc1C#N (stereo in doubt; 19a) [listing 1 of 2 here]	–	9.89	6.39	< 5.00	< 5.00	7.96	< 5.00	–	IC50 (Rattus norvegicus): 0.21 µg/mL (≈ 0.519 µM); Tmax [9]: 2 h; clearance [10]: 2.18 mL/min/kg; Cmax [11]: 569 ng/mL; AUC(0-inf) [12]: 3990 ng·h/mL; half-life [13]: 3.99 h; bioavailability [14]: 49.8%; Vd [15]: 0.732 L/kg; Kp [16]: 0.016
CC(C)Oc1ccc(COc2ccc3c(c2)cc2n3CCC2CC(=O)O)cc1C#N (stereo in doubt; 19a) [listing 2 of 2 here]	98%	–	–	–	–	–	–	128%	Emax [17]: 54%
CC(C)Oc1ccc(COc2ccc3c(c2)cc2n3CCC2CC(=O)O)cc1C#N (stereo in doubt; 19b) [listing 1 of 2 here]	–	8.82	5.01	< 5.00	< 5.00	6.80	< 5.00	–	–
CC(C)Oc1ccc(COc2ccc3c(c2)cc2n3CCC2CC(=O)O)cc1C#N (stereo in doubt; 19b) [listing 2 of 2 here]	104%	–	–	–	–	–	–	122%	Emax [17]: 133%
CCCCCCCCc1ccc(CCC(N)(CO)CO)cc1 [FINGOLIMOD]	–	–	–	–	–	–	–	–	half-life [19]: 89 h
